Measured values as given in ChEMBL document CHEMBL4665633, “Cereblon versus VHL: Hijacking E3 ligases against each other using PROTACs” (Bioorg Med Chem, 2019).
Calls of active or inactive are those of the source. The rule behind the calls is not given here.

Assays:
Type in all cases: cell-based
[1] = molecular target: T1, Protein cereblon/von Hippel-Lindau disease tumor suppressor (Homo sapiens, UniProt P40337+Q96SW2); assay: Protac activity at VHL/CRBN in human HeLa cells assessed as CRBN protein abundance at 5000 nM after 4 hrs by Western blot analysis relative to DMSO
T1 sequence (P40337 whole entry, looked up): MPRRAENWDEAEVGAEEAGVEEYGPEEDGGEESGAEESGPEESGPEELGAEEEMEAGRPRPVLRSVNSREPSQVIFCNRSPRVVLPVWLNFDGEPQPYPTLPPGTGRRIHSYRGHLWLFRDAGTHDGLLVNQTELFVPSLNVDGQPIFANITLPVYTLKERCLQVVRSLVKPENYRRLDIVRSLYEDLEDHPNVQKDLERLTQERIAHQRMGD
T1 sequence (Q96SW2 whole entry, looked up): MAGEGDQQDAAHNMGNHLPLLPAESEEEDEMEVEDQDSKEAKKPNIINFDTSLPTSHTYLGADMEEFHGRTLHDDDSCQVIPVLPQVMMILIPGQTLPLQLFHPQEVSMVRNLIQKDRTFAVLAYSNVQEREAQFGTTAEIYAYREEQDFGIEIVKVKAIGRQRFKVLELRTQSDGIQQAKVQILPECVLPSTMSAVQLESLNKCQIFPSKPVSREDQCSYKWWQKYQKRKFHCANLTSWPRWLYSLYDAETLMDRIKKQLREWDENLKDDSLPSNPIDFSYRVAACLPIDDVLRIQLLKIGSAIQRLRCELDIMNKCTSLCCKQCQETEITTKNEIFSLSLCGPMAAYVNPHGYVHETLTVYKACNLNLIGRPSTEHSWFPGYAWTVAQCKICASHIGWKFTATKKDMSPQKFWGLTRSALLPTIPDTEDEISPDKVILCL
Summary of the method: (§1)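 HeLa cells (5 × 10⁵, DMEM + 10% FBS, 37 °C, 5% CO₂, ≤30 passages) seeded overnight, then treated 4 h with compound at single or graded concentrations (0.1% v/v DMSO final). RIPA lysates equalised by Bradford; SDS-PAGE and anti-CRBN/anti-VHL immunoblots; bands normalised to β-tubulin and expressed as % of mean DMSO vehicle. DC₅₀ from fit of band intensity versus log[concentration].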

[2] = molecular target: T1, Protein cereblon/von Hippel-Lindau disease tumor suppressor; assay: Protac activity at VHL/CRBN in human HeLa cells assessed as pVHL19 protein abundance at 1000 nM after 4 hrs by Western blot analysis relative to DMSO; summary of the method: as §1
[3] = molecular target: T1, Protein cereblon/von Hippel-Lindau disease tumor suppressor; assay: Protac activity at VHL/CRBN in HEK293 cells assessed as CRBN protein abundance at 1 uM after 1 hr by Western blot analysis relative to DMSO
Summary of the method: (§2)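 HEK293 cells (DMEM, 10% FBS, penicillin/streptomycin, L-glutamine; 37 °C, 5% CO2; ≤30 passages) seeded at 1 × 10⁶ per well overnight, then treated with compound at 0.1% v/v final DMSO. Cells were lysed in RIPA with protease inhibitors and benzonase, then clarified. Equal Bradford-quantified protein was immunoblotted for CRBN/VHL. Bands were normalised to β-tubulin and expressed as % of mean 0.1% DMSO vehicle.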

[4] = molecular target: T1, Protein cereblon/von Hippel-Lindau disease tumor suppressor; assay: Protac activity at VHL/CRBN in HEK293 cells assessed as pVHL30 protein abundance at 1 uM after 24 hrs by Western blot analysis relative to DMSO; summary of the method: as §2
[5] = molecular target: T1, Protein cereblon/von Hippel-Lindau disease tumor suppressor; assay: Protac activity at VHL/CRBN in human HeLa cells assessed as CRBN protein abundance at 1 uM after 8 hrs by Western blot analysis relative to DMSO
Summary of the method: (§3)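 HeLa cells seeded overnight, then exposed to 1 µM compound (0.1% v/v DMSO final) over a time course. Cells were DPBS-washed and RIPA-lysed with protease inhibitors and benzonase; equal protein was loaded. Immunoblots for CRBN and VHL isoforms were quantified against β-tubulin and reported relative to the averaged 0.1% DMSO vehicle.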

[6] = molecular target: T1, Protein cereblon/von Hippel-Lindau disease tumor suppressor; assay: Protac activity at VHL/CRBN in human HeLa cells assessed as induction of CRBN degradation at 1 uM after 4 hrs by Western blot analysis relative to control; summary of the method: as §1
[7] = molecular target: T1, Protein cereblon/von Hippel-Lindau disease tumor suppressor; assay: Protac activity at VHL/CRBN in HEK293 cells assessed as CRBN protein abundance at 5000 nM after 4 hrs by Western blot analysis relative to DMSO; summary of the method: as §2
[8] = molecular target: T1, Protein cereblon/von Hippel-Lindau disease tumor suppressor; assay: Protac activity at VHL/CRBN in human HeLa cells assessed as induction of VHL degradation at 1 uM after 1 to 24 hrs by Western blot analysis; settings: time hrs 1-24; summary of the method: as §3
[9] = molecular target: T1, Protein cereblon/von Hippel-Lindau disease tumor suppressor; assay: Protac activity at VHL/CRBN in human HeLa cells assessed as reduction in CRBN protein level at 10 nM after 4 hrs by Western blot analysis
Summary of the method: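 HeLa cells (ATCC; DMEM, 10% FBS, pen/strep, L-glutamine; 37 °C, 5% CO2; ≤30 passages; mycoplasma-tested) are seeded at 5 × 10⁵ per well overnight, then treated for 4 h with 0.1% v/v DMSO final. Lysis is in RIPA with protease inhibitors and benzonase, and equal protein (Bradford) is loaded. CRBN is immunoblotted, normalized to β-tubulin and expressed as % of mean DMSO vehicle.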

[10] = molecular target: T1, Protein cereblon/von Hippel-Lindau disease tumor suppressor; assay: Protac activity at VHL/CRBN in HEK293 cells assessed as CRBN protein abundance at 10 nM after 4 hrs by Western blot analysis relative to DMSO; summary of the method: as §2
[11] = molecular target: T1, Protein cereblon/von Hippel-Lindau disease tumor suppressor; assay: Protac activity at VHL/CRBN in human HeLa cells assessed as pVHL30 protein abundance at 100 nM after 4 hrs by Western blot analysis relative to DMSO; summary of the method: as §1
[12] = molecular target: T1, Protein cereblon/von Hippel-Lindau disease tumor suppressor; assay: Protac activity at VHL/CRBN in human HeLa cells assessed as pVHL19 protein abundance at 5 nM after 4 hrs by Western blot analysis relative to DMSO; summary of the method: as §1
[13] = molecular target: T1, Protein cereblon/von Hippel-Lindau disease tumor suppressor; assay: Protac activity at VHL/CRBN in human HeLa cells assessed as pVHL30 protein abundance at 1 uM after 4 hrs by Western blot analysis relative to DMSO; summary of the method: as §3
[14] = molecular target: T1, Protein cereblon/von Hippel-Lindau disease tumor suppressor; assay: Protac activity at VHL/CRBN in human HeLa cells assessed as induction of VHL degradation at 1 uM after 4 hrs by Western blot analysis; summary of the method: as §1
[15] = molecular target: T1, Protein cereblon/von Hippel-Lindau disease tumor suppressor; assay: Protac activity at VHL/CRBN in human HeLa cells assessed as hook effect at > 1 uM
[16] = molecular target: T1, Protein cereblon/von Hippel-Lindau disease tumor suppressor; assay: Protac activity at VHL/CRBN in HEK293 cells assessed as CRBN protein abundance at 1 uM after 24 hrs by Western blot analysis relative to DMSO; summary of the method: as §2
[17] = molecular target: T1, Protein cereblon/von Hippel-Lindau disease tumor suppressor; assay: Protac activity at VHL/CRBN in HEK293 cells assessed as pVHL19 protein abundance at 1 uM after 4 hrs by Western blot analysis relative to DMSO; summary of the method: as §2
[18] = molecular target: T1, Protein cereblon/von Hippel-Lindau disease tumor suppressor; assay: Protac activity at VHL/CRBN in HEK293 cells assessed as pVHL19 protein abundance at 1000 nM after 4 hrs by Western blot analysis relative to DMSO; summary of the method: as §2
[19] = molecular target: T1, Protein cereblon/von Hippel-Lindau disease tumor suppressor; assay: Protac activity at VHL/CRBN in HEK293 cells assessed as pVHL30 protein abundance at 1 uM after 2 hrs by Western blot analysis relative to DMSO; summary of the method: as §2
[20] = molecular target: T1, Protein cereblon/von Hippel-Lindau disease tumor suppressor; assay: Protac activity at VHL/CRBN in human HeLa cells assessed as CRBN protein abundance at 1 uM after 1 hr by Western blot analysis relative to DMSO
Summary of the method: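 HeLa cells (DMEM, 10% FBS, penicillin/streptomycin, L-glutamine; 37 °C, 5% CO2) seeded at 5 × 10⁵ per well overnight, then treated in 0.1% v/v final DMSO. Cells were lysed in RIPA with protease inhibitors and benzonase, and equal protein was run on SDS-PAGE/nitrocellulose blots probed with anti-CRBN. Bands were normalised to β-tubulin and expressed relative to mean 0.1% DMSO vehicle.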

[21] = molecular target: T1, Protein cereblon/von Hippel-Lindau disease tumor suppressor; assay: Protac activity at VHL/CRBN in HEK293 cells assessed as pVHL19 protein abundance at 1 uM after 8 hrs by Western blot analysis relative to DMSO; summary of the method: as §2
[22] = molecular target: T1, Protein cereblon/von Hippel-Lindau disease tumor suppressor; assay: Protac activity at VHL/CRBN in HEK293 cells assessed as pVHL30 protein abundance at 1 uM after 12 hrs by Western blot analysis relative to DMSO; summary of the method: as §2
[23] = molecular target: T1, Protein cereblon/von Hippel-Lindau disease tumor suppressor; assay: Protac activity at VHL/CRBN in human HeLa cells assessed as reduction in CRBN protein level at 1 uM after 4 hrs by Western blot analysis; summary of the method: as §1
[24] = molecular target: T1, Protein cereblon/von Hippel-Lindau disease tumor suppressor; assay: Protac activity at VHL/CRBN in human HeLa cells assessed as pVHL30 protein abundance at 50 nM after 4 hrs by Western blot analysis relative to DMSO; summary of the method: as §1
[25] = molecular target: T1, Protein cereblon/von Hippel-Lindau disease tumor suppressor; assay: Protac activity at VHL/CRBN in human HeLa cells assessed as pVHL30 protein abundance at 1000 nM after 4 hrs by Western blot analysis relative to DMSO; summary of the method: as §1
[26] = molecular target: T1, Protein cereblon/von Hippel-Lindau disease tumor suppressor; assay: Protac activity at VHL/CRBN in HEK293 cells assessed as pVHL19 protein abundance at 10000 nM after 4 hrs by Western blot analysis relative to DMSO; summary of the method: as §2

Activity [1]: 49%
Activity [2]: 110%
Activity [3]: 14%
Activity [4]: 101%
Activity [5]: 15%
%max [6]: 75%
Activity [6]: 64%
Activity [7]: 25%
Activity [8]: inactive
Activity [9]: inactive
Activity [10]: 113%
Activity [11]: 101%
Activity [12]: 87%
Activity [13]: 103%
Activity [14]: inactive
Activity [15]: Active
Activity [16]: 6%
Activity [17]: 101%
Activity [18]: 119%
Activity [19]: 87%
Activity [20]: 57%
Activity [21]: 105%
Activity [22]: 113%
Activity [23]: Active
Activity [24]: 79%
Activity [25]: 125%
Activity [26]: 106%
Structure (SMILES): Cc1ncsc1-c1ccc(CNC(=O)[C@@H]2C[C@@H](O)CN2C(=O)[C@@H](NC(=O)COCCCCCOCCOCCCCCOCC(=O)NCCNc2cccc3c2C(=O)N(C2CCC(=O)NC2=O)C3=O)C(C)(C)C)cc1 (some centres not stated)
